M4 PAM: potentiates acetylcholine response at human M4 receptor; P08173; CHO-K1 hM4/Gqi5, Fluo-8 calcium fluorescence, ACh EC20; 0% = ACh EC20, 100% = maximal ACh; activation, % at 3 µM; 0.4% of 360,000 active;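 active = activation above its plate's cutoff, the mean activation of sample wells plus 3 SD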
Target sequence (P08173 whole entry, looked up): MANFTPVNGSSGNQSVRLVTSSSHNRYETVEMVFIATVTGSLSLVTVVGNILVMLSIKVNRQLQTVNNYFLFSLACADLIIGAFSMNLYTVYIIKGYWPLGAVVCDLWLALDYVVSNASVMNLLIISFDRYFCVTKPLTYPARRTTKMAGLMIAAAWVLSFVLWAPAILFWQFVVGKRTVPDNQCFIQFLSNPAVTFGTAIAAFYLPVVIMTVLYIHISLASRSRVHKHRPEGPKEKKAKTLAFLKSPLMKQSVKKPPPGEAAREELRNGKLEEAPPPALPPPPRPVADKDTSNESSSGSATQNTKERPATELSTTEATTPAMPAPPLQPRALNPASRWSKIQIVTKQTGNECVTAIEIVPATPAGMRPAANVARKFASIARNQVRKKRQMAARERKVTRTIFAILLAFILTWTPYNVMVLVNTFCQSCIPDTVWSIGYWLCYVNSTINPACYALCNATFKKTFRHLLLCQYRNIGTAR
M5 ag: CHRM5 agonism in calcium assay; P08912; CHO-K1 hM5 cells, Fluo-8 calcium fluorescence; 0% DMSO wells, 100% maximal acetylcholine response; activation, % at 3 µM; 0.19% of 360,000 active;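 active = activation above the run's mean over test compounds plus 3 SD, cut at about 23% in these data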;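 also: signal is peak over basal fluorescence ratio across the kinetic read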
M4 antag: CHRM4 antagonism in calcium assay; inhibition, % at 3 µM; CHO-hM4 cells, ACh EC80, Fluo-8 calcium fluorescence; 0.73% of 360,000 active;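 active = inhibition above its plate's cutoff, the mean inhibition of sample wells plus 3 SD, cut at about 27% in these data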
CHRM4 agonist: agonists of human muscarinic M4 receptor (CHRM4). P08173. CHO-K1 hM4/Gqi5, Fluo-8 calcium fluorescence; vehicle 0%, full acetylcholine response 100%. activation, % at 3 µM. 0.14% of 360,000 active. AID 624127;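 active = activation above the run mean over all test wells plus 3 SD, cut at about 32% in these data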;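 also: peak over basal fluorescence ratio per well then scaled between controls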
M5 PAM: CHRM5 positive allosteric modulation. activation, % at 3 µM. AID 624038. CHO-K1 hM5, Fluo-8 calcium, ACh EC20 PAM; 0% = ACh EC20, 100% = ACh EC100. P08912. 0.3% of 360,000 active;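 active = activation above the run cutoff, the mean activation of all test compounds plus 3 SD, cut at about 18% in these data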
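Assay system – human M5 receptor in CHO-K1 cells · Read-out – % activation, ACh-normalized · Technique – Fluo-8 calcium fluorescence · Dosing – single-point, 3 µM nominal · Incubation – Fluo-8 loading 80 min at 37 °C plus 30 min room temperature · Repeats – singlicate, one well per test compound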
CHRM5 antagonist: blocks acetylcholine activation of human M5 receptor | P08912 | CHO-hM5 cells, Fluo-8 calcium fluorescence, ACh EC80 | inhibition, % at 3 µM | 0.59% of 360,000 active | AID 624040;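 active = inhibition above a per-plate cutoff, the mean of that plate's test compounds plus 3 SD, cut at about 27% in these data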
Large screens that a line does not name were inactive. This is a sample that favours compounds with a hit; in the whole collection about 1.8% have one here.

CC1=CC(C)C(C[N+]2(C)CCCCC2)C(C)C1 (centres undefined)	none
Cc1c(NC(=S)NC(=O)CC(C)C)c(=O)n(-c2ccccc2)n1C	M4 antag 79
O=C(NC(=S)NNC(=O)c1cccs1)c1ccccc1	CHRM5 antagonist 27.2
[N-]=[N+]=NC(c1ccccc1)C(NC(=O)c1cc(C(F)(F)F)cc(C(F)(F)F)c1)c1ccccc1 (centres undefined)	M4 antag 31
Cc1ccc(OCC(=O)N(Cc2ccco2)C2CCS(=O)(=O)C2)cc1C (centres undefined)	none
C=CCN1CN(Cc2ccco2)CNC1=S	none
Cc1sc2ncn(CC(=O)N3CCOCC3)c(=O)c2c1-c1ccccc1	M5 PAM 25
Cc1ccc(CC(=O)N2CCN(c3cccc(C(F)(F)F)c3)CC2)cc1	M4 antag 28
Cn1nc(C(C)(C)C)cc1N1C(=O)CCC1(C)C(=O)NCc1ccccc1 (centres undefined)	none
CNS(=O)(=O)c1ccc(NC(=O)C2c3ccccc3Oc3ccccc32)cc1	none
O=C1CN(C(=O)c2c(F)cccc2F)C(c2ccc(F)cc2)c2cc(F)ccc2N1 (centres undefined)	none
NCCCCCc1nnc(SCc2ccc(Cl)cc2Cl)o1	M4 antag 50, CHRM5 antagonist 43
Cn1nnnc1SCC(=O)NC1CCCC1	none
CCOC(=O)c1cc(C#N)c(N2CCN(c3ccc(OC)cc3)CC2)[nH]c1=O	M5 PAM 26
COc1ccc(N/C=C(\C#N)c2nc3ccccc3n2C)c(OC)c1	M4 antag 28
Cc1cc(Nc2nc3ccccc3[nH]c2=O)n(-c2ccccc2)n1	M5 PAM 23.3
Cc1c(C(=O)NCc2ccccc2)oc2ccc(S(=O)(=O)N3CCC4(CC3)OCCO4)cc12	none
Nc1ccc2nc(SCC(=O)Nc3ccc(N4CCOCC4)c(Cl)c3)sc2c1	CHRM5 antagonist 27
COc1ccc2sc(-c3ccc(S(C)(=O)=O)cc3)c(C(=O)NCCc3c[nH]c4ccccc34)c2c1	M4 antag 34
Cc1ccc(-c2nc3cccnc3o2)cc1NC(=O)COc1ccc(C(C)(C)C)cc1	CHRM5 antagonist 27
Cc1ccc([N+](=O)[O-])c(OCCCN2CCC(Cc3ccccc3)CC2)c1	CHRM4 agonist 39
CCN1C[C@@H]2[C@@H]3C(=O)N(C)C(=O)[C@@H]3[C@](CC)(C(=O)OC)N2C1=NCc1ccccc1	none
c1ccc2c(c1)CC(N1CCCCC1)c1ccccc1S2 (centres undefined)	none
Cc1ccc(S(=O)(=O)N2CCOCC2)cc1NC(=O)CNc1ccccc1N1CCCC1=O	none
O=C(CN1CCOCC1)Nc1nc2cc([N+](=O)[O-])ccc2s1	M4 PAM 27
CC(=O)Nc1ccc2nc(-c3ccc(Br)o3)[nH]c2c1	M4 PAM 22.9
CCNc1ccc2noc3c2c1C(=O)c1ccccc1-3	M5 ag 37, CHRM4 agonist 46, CHRM5 antagonist 38
O=c1cc(-c2ccc(C3CCCCC3)cc2)[nH][nH]1	none
S=C1NCN(Cc2ccco2)CN1	M5 PAM 23
COc1ccc(C(=O)Nc2c(N)nc(SCC(=O)Nc3ccc(NC(C)=O)cc3)[nH]c2=O)cc1	none
COc1ccc(NC(=O)Nc2cccc(OC)c2)cc1	none
O=C(NCC1CCCCC1)c1ccc2sc([C@H]3C[C@H](O)[C@@H](CO)O3)nc2c1	none
C=C(C)CSc1nncn1/N=C/c1ccc(OC)cc1	M4 PAM 30
COc1cc(NC(=O)c2cc(Cl)ccc2Cl)ccc1-c1cc2ccccc2oc1=O	none
CCC(=O)N1CCN(C(=O)c2ccccc2)CC1	M4 antag 75
COC(=O)N1C(=O)[C@](c2ccc(Cl)cc2)(C(C)C)N1C(=O)OC	none
COc1ccc(NC2=CC(c3cccc(OC)c3)N(c3ccc(OC)cc3)C2=O)cc1 (centres undefined)	CHRM5 antagonist 50.2
CCc1ccc(-c2nc(CN3CCC(C(=O)N4CCN(c5ccccc5)CC4)CC3)c(C)o2)cc1	CHRM4 agonist 41.0
C=CCN(C(=O)C1CC(=O)N(C2CCCC2)C1)c1nc(-c2ccc(S(C)(=O)=O)cc2)cs1 (centres undefined)	CHRM4 agonist 32
O=C(NCc1ccc2c(c1)OCO2)Nc1ccc([N+](=O)[O-])cc1	CHRM5 antagonist 38
C=CCN(CC=C)C(=O)Nc1ccc2nc(C)sc2c1	M4 PAM 21.2
O=C(NCc1ccc2c(c1)OCO2)c1nnc(Cc2ccc(F)cc2)o1	none
CCOc1cccc(-c2c(C(=O)N/N=C/c3cccs3)nnn2-c2nonc2N)c1	M5 ag 28, M5 PAM 28
CC(=O)COc1ccccc1OC(=O)c1ccco1	none
Cc1cccc(C)c1NC(=O)CN(C)C(=O)c1ccc(OCc2ccccc2)cc1	M4 PAM 16
CCOC(=O)Nc1ccc2c(c1)N(C(=O)N1CCN(C)CC1)c1ccccc1S2	CHRM5 antagonist 60
O=C(COC(=O)/C=C/c1ccc(Cl)cc1Cl)NCCC1=CCCCC1	M4 antag 28, M5 PAM 27
CN(C)CCCOC(=O)C1c2ccccc2Oc2ccccc21	M4 antag 95, CHRM5 antagonist 97
CCc1nnc(NC(=O)CSc2nc3ccccc3o2)s1	none
O=C(NC1CCCC1)C(C1CC1)n1c(C2CC2)nc2ccccc21 (centres undefined)	M4 PAM 23.4
COc1cccc(C2C(C(=O)c3cccs3)=C(O)C(=O)N2c2cc(C)on2)c1 (centres undefined)	M5 PAM 26
C#CCOc1ccc(C2C3=C(COC3=O)Nc3cc4c(cc32)OCO4)cc1OC (centres undefined)	M4 PAM 22
Cc1cc(=O)n2nc(N3CCCC3C(=O)NCCCN3CCCCC3)sc2n1 (centres undefined)	M5 PAM 19
Cc1ccc(S(=O)(=O)N2CCN(C(=O)CSc3ccc(F)cc3)CC2)cc1	M4 PAM 32, M5 PAM 19, CHRM5 antagonist 29
CCn1c(=O)c(C(=O)NNC(=O)c2ccccc2F)c(O)c2ccccc21	none
O=C(Cn1c(=O)c2cccn2c2cccnc21)N1CCN(c2ccccc2F)CC1	M5 PAM 25
Cc1nc(N)sc1C(=O)N/N=C/c1ccccc1[N+](=O)[O-]	M4 PAM 22

Assay outcomes from PubChem BioAssay.
